Screens from PubChem.
NS3 helicase inh: HCV NS3 helicase inhibition | NS3 helicase DNA unwinding, Cy5 molecular beacon fluorescence | inhibition, % at 10.9 µM | 0.56% of 290,000 active | AID 1800;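 active = inhibition above the mean of all tested compounds plus 3 SD, set per campaign, cut at about 35% in these data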;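 note: 0% = DMSO wells and 100% = thioflavine S control wells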
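System: NS3 helicase fragment of HCV / Schedule: 1 h at 25 °C / Control set: DMSO alone as 0% and 110 µM thioflavine S as 100% / Reagent: Cy5/quencher beacon DNA duplex and ATP to start / Technique: Cy5 fluorescence / Replication: singlicate / Evaluation: % inhibition of end-to-start signal ratio versus controls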
VIM-2 inh: blocks Pseudomonas aeruginosa VIM-2 metallo-beta-lactamase. purified VIM-2, nitrocefin hydrolysis, epi-absorbance fluorescence. inhibition, % at 5.6 µM. 0.89% of 290,000 active. AID 1527;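 active = inhibition above the mean of all tested compounds plus 3 SD, cutoff set per screening run, cut at about 7.5% in these data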;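 note: red hydrolysis product quenches plate fluorescence so inhibitors raise well fluorescence; 0% = enzyme with DMSO and 100% = DMSO without enzyme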
HCV core dimer: blocks dimerization of HCV core protein; 0.33% of 300,000 active; TR-FRET GST/Flag-core106 dimerization, 1536-well; inhibition, % at 5 µM;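 active = inhibition above the mean of all tested compounds plus 3 SD, set per screening campaign, cut at about 45% in these data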
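Assay system: Tagged HCV core106 pair (GST and Flag) | Buffer or medium: KF-containing HEPES buffer, pH 7.45, DTT, CHAPS, BSA | Also added: Eu donor and XL665 acceptor anti-tag antibodies | Dosing: One concentration, 5 µM, in 0.5% DMSO | Timing: 4 h at 22.5 °C | Technique: TR-FRET 671 and 617 nm emission | Repeats: Singlicate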
UBC9 SUMO inh: inhibitors of human SUMOylation (UBC9). P63279. HTRF SUMOylation assay, SAE1/SAE2 + UBC9, in vitro. inhibition, % at 35 µM. 0.36% of 290,000 active; in the data active = inhibition above about 50%, passing the limit was not always enough
Target sequence (P63279 whole entry, looked up): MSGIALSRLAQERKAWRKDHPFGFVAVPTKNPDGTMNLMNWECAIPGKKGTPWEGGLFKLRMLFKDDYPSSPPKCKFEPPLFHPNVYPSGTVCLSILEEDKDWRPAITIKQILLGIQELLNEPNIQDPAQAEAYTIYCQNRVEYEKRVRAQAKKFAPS
IMP-1 inhibitor: inhibitors of Pseudomonas aeruginosa IMP-1 metallo-beta-lactamase; purified IMP-1, nitrocefin hydrolysis, epi-absorbance fluorescence; inhibition, % at 5.6 µM; 0.45% of 290,000 active; AID 1556;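 active = inhibition above the mean plus 3 SD of all compounds in the same screening run, cut at about 4.5% in these data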;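 note: 0% = IMP-1 with DMSO and 100% = DMSO wells lacking enzyme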
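Assay system: purified IMP-1; Quantity: IMP-1 0.2 nM before substrate addition; Medium: HEPES buffer pH 7.1 with ZnSO4 and Brij 35; Incubation: 15 min enzyme–compound preincubation, then 25 min nitrocefin reaction, 25 °C; Signal: fluorescence quenching readout, ex 480/em 530 nm; Controls: DMSO with and without IMP-1; Repeats: singlicate testing.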
PHOSPHO1 inh: inhibitors of human PHOSPHO1 phosphatase. 1.1% of 290,000 active. recombinant PHOSPHO1, absorbance phosphatase assay. inhibition, % at 13.3 µM. Q8TCT1. AID 1565; in the data active = inhibition above about 60%
Target sequence (Q8TCT1 whole entry, looked up): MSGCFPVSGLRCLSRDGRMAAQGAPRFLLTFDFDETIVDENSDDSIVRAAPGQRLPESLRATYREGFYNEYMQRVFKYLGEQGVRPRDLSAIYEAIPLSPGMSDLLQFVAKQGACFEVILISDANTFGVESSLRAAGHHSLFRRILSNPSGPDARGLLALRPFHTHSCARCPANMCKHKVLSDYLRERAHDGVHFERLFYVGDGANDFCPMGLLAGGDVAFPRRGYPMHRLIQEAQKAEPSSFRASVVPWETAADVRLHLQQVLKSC
* hit, by the source's call; · = no result given. Compounds with a hit are over-represented: about 3.1% of the library has one in this group of screens.

SMILES | NS3 helicase inh | VIM-2 inh | HCV core dimer | UBC9 SUMO inh | IMP-1 inhibitor | PHOSPHO1 inh
C/C=C\C=C/C(=O)Nc1cccc(C2=NOC3(C2)C[C@@H](C(N)=O)N(C(=O)/C=C/C=C\C)C3)c1 (stereo partly specified) | · | · | 39 | -6 | · | 22
Cc1c(C(=O)OC2CCCC2)[nH]c2c1C(=O)CC(c1ccco1)C2 (stereo unspecified) | 18 | -1 | 17 | 18 | -3 | -10
O=C(/C=C(\O)c1ccccc1)C(=O)NNC(=O)c1ccccc1 | 16 | -2 | 10 | 13 | -3 | ·
Cc1cc(C(=O)CSc2nnc(-c3ccc(F)cc3)o2)c(C)n1CC1COc2ccccc2O1 (stereo unspecified) | 3 | 1 | 22 | 11 | -2 | 91*
CCN1CCN(C(=O)c2cc3c(=O)n4ccccc4nc3s2)CC1 | 0 | 12* | 7 | 31 | -2 | 36
CCN(CC)CCCNC(=S)N(Cc1cccnc1)Cc1cc2cc(C)cc(C)c2[nH]c1=O | -10 | 12* | -2 | 18 | 1 | 15
COc1ccc(-c2nsc(C(=O)N(c3ccc(F)cc3)C(C(=O)NC3CCCC3)c3ccc(OC)cc3)c2N)cc1 (stereo unspecified) | -2 | 1 | 53* | 1 | 0 | -14
COc1ccc(N=C(c2ccccc2)c2c(C)[nH]n(-c3ccccc3)c2=O)c(OC)c1 | 4 | -3 | 1 | 7 | -1 | 19
CCCCN(C(=O)Cc1cccc(F)c1)c1c(N)n(CCC)c(=O)[nH]c1=O | -2 | -2 | 0 | 2 | -2 | 10
O=C(COC(=O)CCc1nc2ccccc2c(=O)[nH]1)Nc1ccc(Cl)cn1 | 28 | -2 | 3 | 1 | -4 | 74*
O=C(CCn1c(=O)oc2ccc(Cl)cc21)N1CCN(Cc2ccccc2)CC1 | 1 | -1 | -2 | -2 | -3 | 50
COc1ccc(CCNc2nc(-c3sc(C)nc3C)cs2)cc1OC | -6 | -1 | 2 | -2 | 0 | 80*
COc1cccc(-c2nn3c(-c4cc(C)[nH]n4)nnc3s2)c1 | 5 | 4 | 3 | 3 | 0 | 7
CCCN(CCC)CCCNC(=O)c1ccc2c(Cl)c3c(nc2c1)CCC3 | -13 | 9.6* | -10 | 8 | -3 | 42
COc1cc(C(=O)Nc2nnc(SCC(=O)NCC3CCCO3)s2)cc(OC)c1OC (stereo unspecified) | 2 | 1 | 7 | 14 | 0 | -2
Cc1ccc2[nH]c(=O)c(C(c3nnnn3CC3CCCO3)N3CCCc4ccccc43)cc2c1 (stereo unspecified) | 2 | -3 | 3 | 18 | -3 | 86*
CCc1nn(C)c(-c2n[nH]c(=S)n2N)c1Cl | 15 | -1 | 2 | 4 | -2 | 62*
Cc1ccc(Cn2c(=N)c(C(=O)NCc3ccco3)cc3c(=O)n4ccccc4nc32)cc1 | 15 | 0 | 63* | 31 | -1 | 20
Cc1cccn2c(=O)c3cc(C#N)c(=NC(=O)c4ccccc4)n(Cc4ccco4)c3nc12 | · | · | 46* | · | · | ·
CSCCC(NC(=O)C1CC1)c1nc2ccccc2[nH]1 (stereo unspecified) | 1 | 0 | -5 | 25 | 4.8* | 11
Cc1cc(C(=O)CSc2nnc(NCc3ccccc3)s2)c(C)n1C | -5 | -1 | 11 | 6 | -3 | 91*
CCc1ccc(NC(=O)c2ccc3c(c2)C(=O)N(Cc2ccco2)C3=O)cc1 | 31 | -1 | 56* | 24 | -2 | 5
COC(=O)c1ccc(CN2C(=O)C(C)N(C(=O)c3c(F)cccc3F)c3ccccc32)cc1 (stereo unspecified) | -26 | -1 | 8 | 7 | -1 | 44
O=C(CCC1CCCN(C(=O)c2ccc3[nH]ccc3c2)C1)N1CCN(c2ccccn2)CC1 (stereo unspecified) | -3 | -3 | 1 | 8 | -3 | 64*
COc1cccc2cc(-c3cc(=O)oc4cc(C)c(OCC(C)=O)cc34)oc12 | 24 | 2 | -5 | 2 | 1 | 3
SMILES | NS3 helicase inh | VIM-2 inh | HCV core dimer | UBC9 SUMO inh | IMP-1 inhibitor | PHOSPHO1 inh
CCOC(=O)c1sc(NC(=O)CSc2n[nH]c(-c3ccccc3)n2)c(C#N)c1C | 0 | -2 | 17 | 15 | -3 | 77*
CS(=O)(=O)N1CCN(c2ccc(NC(=O)c3cc4ccccc4o3)cc2)CC1 | 5 | 0 | 8 | 12 | -2 | ·
COc1cc(CNCCCN2CCOCC2)cc(Cl)c1OCC(=O)NC(C)(C)C | -2 | -3 | -3 | 6 | -2 | ·
O=C1CC[C@@H](C(=O)O)N1 | · | · | -7 | · | · | ·
Cc1nc2nc(C)n(-c3ccccc3)c2s1 | 5 | 0 | 35 | 15 | -7 | 71*
OCCNc1nnc(-c2ccccc2)c(-c2ccccc2)n1 | · | · | 2 | · | · | ·
O=C(NC(=S)Nc1ccc(NC(=O)c2ccccc2)cc1)c1ccc(F)cc1 | 0 | -1 | 9 | 8 | 0 | 33
Cc1nc2ccccc2n1CCN1CCOCC1 | -2 | -3 | 0 | -3 | -3 | 26
Cc1cccc(N2CCN(S(=O)(=O)c3ccc4[nH]c(=O)ccc4c3)CC2)c1C | -23 | -3 | 32 | 32 | -1 | 25
O=C(NCc1ccco1)c1nn2c(C(F)(F)F)cc(-c3cccs3)nc2c1Br | 16 | 7 | 54* | 23 | -2 | 26
CC(C)c1ccc(NC(=O)NN2CCOCC2)cc1 | 0 | -3 | 5 | -6 | -4 | 8
COCCCNc1nc(=S)[nH]c2cc(OC)c(OC)cc12 | -7 | 0 | 11 | 14 | -3 | 82*
Oc1ccc(/C=N/Nc2nn3cnnc3c3ccccc23)cc1 | -1 | 8.8* | 0 | 12 | -4 | 18
COc1ccc(C2CC(=O)N3CN(c4ccccc4F)CSC3=C2C#N)cc1OC (stereo unspecified) | 2 | -2 | -3 | 35 | -1 | 90*
CCOC(=O)N1CCN(C(=O)C(=O)Nc2sc3c(c2C(N)=O)CC(C)(C)OC3)CC1 | 3 | -4 | 7 | -1 | -1 | 44
Cc1c(Cl)cccc1-c1ccc(CNCc2ccccn2)o1 | -60 | 7.9* | 0 | 18 | -2 | 20
CCCC(=O)Nc1nnc(SCC(=O)NCc2ccco2)s1 | 4 | 3 | 1 | 6 | -4 | -12
C=CC[n+]1c(-c2ccc(OC)cc2)csc1NNC(=O)Nc1ccccc1 | 10 | -2 | 8 | -1 | -1 | 66*
Cc1cc(C(=O)CCl)c(C)n1-c1c(C)n(C)n(-c2ccccc2)c1=O | -6 | -1 | 0 | 4 | -3 | 12
COc1cccc(C(=O)COC(=O)CCC(=O)c2ccccc2)c1 | -3 | -2 | 3 | -1 | -1 | 7
O=[N+]([O-])c1cc(Cl)cc(/C=N/NC(=S)Nc2ccc(S(=O)(=O)N3CCOCC3)cc2)c1O | 34 | -3 | 12 | 95* | -4 | -130
CN(C)c1ccc(/C=N/NC(=O)c2ccc(CN3C(=O)c4cccc5cccc3c45)cc2)cc1 | -12 | -1 | 43 | 11 | -1 | -4
COc1ccc(/C=N/NC(=O)CC(=O)NCc2cccnc2)cc1[N+](=O)[O-] | 8 | -2 | -18 | -1 | -4 | ·
CSc1ccccc1C(=O)NC1CCCc2ccccc21 (stereo unspecified) | -3 | 1 | 8 | 7 | -3 | 20
Cc1cccc(NC(=O)CSCC(=O)NNC(=O)c2ccoc2C)c1 | 18 | 0 | 1 | 0 | -3 | 23
